Test results: ChEMBL document CHEMBL4808231, “Development of curcumin-based amyloid β aggregation inhibitors for Alzheimer's disease using the SAR matrix approach” (Bioorg Med Chem, 2021)
Active and inactive are the calls of the source. The rule behind the calls is not given here.

Key:
[1] = Inhibition of human amyloid beta 42 aggregation assessed as decreasing in fluorescence intensity for 3 hrs by ThT fluorescence assay
Summary of the method: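 Aβ42 monomer (20 µM final) plus ThT (20 µM final, diluted in PBS pH 7.4) and serial 10-fold compound dilutions (1 to 0.00001 µM), 37 °C for 3 h with 15 s shaking every 5 min. Fluorescence read at ex 430/em 480 nm and corrected against a PBS+ThT blank. IC50 taken from intensity at half Vmax versus concentration; mean ± s.d. of triplicates.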

[2] = test system: N2a; test: Neuroprotective effect against amyloid beta-induced cytotoxicity in mouse N2a cells assessed as cell viability measured after 3 hrs by MTT assay (reference value: 55%); assay type: functional
[3] = Neurotoxicity in mouse N2a cells assessed as cell viability for 24 hrs by MTT assay; assay type: cell-based
Summary of the method: (§1)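 N2A or U87 MG cells (8x10^3/well, DMEM + 10% FBS, grown overnight at 37 °C, 5% CO2) treated 24 h with compound at 1, 5, 10, 25, 50, 100 and 200 µM. MTT 0.5 mg/mL for 3 h, DMSO added, absorbance read at 550 nm. IC50 from semi-log dose-response plots; mean ± s.d. of three independent experiments in triplicate.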

[4] = Neurotoxicity in human U87 MG cells assessed as cell viability for 24 hrs by MTT assay; assay type: cell-based, U-87MG ATCC; settings: U-87 MG; summary of the method: as §1
[5] = target: Amyloid-beta precursor protein (Homo sapiens) (UniProt P05067); test: Inhibition of amyloid beta (unknown origin) aggregation assessed as increase in generation of amyloid beta oligomers at 10 uM incubated for 30 mins by negative staining TEM imaging analysis
Sequence of Amyloid-beta precursor protein (Homo sapiens) (P05067 whole entry): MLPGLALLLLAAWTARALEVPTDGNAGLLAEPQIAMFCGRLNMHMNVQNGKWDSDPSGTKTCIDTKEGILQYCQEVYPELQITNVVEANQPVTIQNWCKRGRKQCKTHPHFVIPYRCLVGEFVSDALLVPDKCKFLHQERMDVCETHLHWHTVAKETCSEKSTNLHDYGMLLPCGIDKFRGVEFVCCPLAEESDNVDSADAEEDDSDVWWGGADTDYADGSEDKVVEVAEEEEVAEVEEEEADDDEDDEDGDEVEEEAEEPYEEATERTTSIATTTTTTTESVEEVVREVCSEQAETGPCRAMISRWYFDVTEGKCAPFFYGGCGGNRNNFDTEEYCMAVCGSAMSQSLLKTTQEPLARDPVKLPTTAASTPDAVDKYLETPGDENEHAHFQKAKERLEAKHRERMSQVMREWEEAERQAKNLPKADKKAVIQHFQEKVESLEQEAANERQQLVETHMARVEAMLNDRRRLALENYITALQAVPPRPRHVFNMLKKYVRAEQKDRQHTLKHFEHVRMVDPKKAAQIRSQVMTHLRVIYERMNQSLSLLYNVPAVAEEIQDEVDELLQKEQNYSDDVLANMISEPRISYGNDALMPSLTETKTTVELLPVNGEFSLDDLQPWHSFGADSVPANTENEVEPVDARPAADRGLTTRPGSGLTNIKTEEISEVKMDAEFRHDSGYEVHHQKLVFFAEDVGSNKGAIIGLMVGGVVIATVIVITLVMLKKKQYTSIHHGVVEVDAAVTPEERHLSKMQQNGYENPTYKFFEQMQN
Summary of the method: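 Aβ monomer stock (500 µM in 2 mM NaOH, centrifuged supernatant) diluted to 5 µM, incubated alone or with compound in PBS pH 7.4 at 37 °C for 30 min. Sample applied to plasma-hydrophilised carbon grid for 1 min at RT, washed with water, stained 1 min with 1% Nano-W, imaged by TEM at 200 kV.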

| Compound | IC50 [1] [nM] | Activity [2] [%] | IC50 [3] [nM] | IC50 [4] [nM] | inhibition [5] |
| --- | --- | --- | --- | --- | --- |
| COC(=O)COc1ccc(/C=C/C(=O)CC(=O)/C=C/c2ccc(O)c(OC)c2)cc1OC | 29 |  |  |  |  |
| COc1cc(/C=C/C(=O)CC(=O)/C=C/c2ccc(OCC(=O)O)c(C(F)(F)F)c2)ccc1O | 698 |  |  |  |  |
| COC(=O)COc1ccc(/C=C/C(=O)CC(=O)/C=C/c2ccc(OCC(=O)OC)c(C(F)(F)F)c2)cc1OC | 55 |  |  |  |  |
| COC(=O)COc1ccc(/C=C/C(=O)CC(=O)/C=C/c2ccc(O)c(OC)c2)cc1C(F)(F)F | 7 | 70 | 38700 | 90000 | Active |
| COc1cc(/C=C/C(=O)CC(=O)/C=C/c2cccc(C(F)(F)F)c2)ccc1O | 13 |  | 65700 | 88700 |  |
| COc1cc(/C=C/C(=O)CC(=O)/C=C/c2ccc(O)c(C(F)(F)F)c2)ccc1O | 52 |  |  |  |  |
| COc1cc(/C=C/C(=O)CC(=O)/C=C/c2ccc(O)c(OC)c2)ccc1O [CURCUMIN] | 693 |  | 22600 | 18400 |  |
| Nc1c2c(nc3ccccc13)CCCC2 [TACRINE] | 22 |  |  |  |  |
| COC(=O)COc1ccc(/C=C/C(=O)CC(=O)/C=C/c2ccc(O)c(C(F)(F)F)c2)cc1C(F)(F)F | 109 |  |  |  |  |
| COc1cc(/C=C/C(=O)CC(=O)/C=C/c2ccc(OCC(=O)OC(C)(C)C)c(C(F)(F)F)c2)ccc1O | 55 | >90 | > 100000 | > 100000 |  |
| COC(=O)COc1ccc(/C=C/C(=O)CC(=O)/C=C/c2cccc(C(F)(F)F)c2)cc1OC | 46 |  |  |  |  |
| O=C(/C=C/c1cccc(C(F)(F)F)c1)CC(=O)/C=C/c1ccc(O)c(C(F)(F)F)c1 | 18 |  |  |  |  |
| COC(=O)COc1ccc(/C=C/C(=O)CC(=O)/C=C/c2ccc(O)c(C(F)(F)F)c2)cc1OC | 22 |  |  |  |  |
